# Published values from different studies.
# Each line is one published result; the experiments were not run side by side.
# Cell line: MOLT-4
# Effect on: cell growth or viability
SMILES,assay,setting,IC50 [nM]
Cc1ncsc1-c1ccc([C@H](C)NC(=O)[C@@H]2C[C@@H](O)CN2C(=O)[C@@H](NC(=O)CCCCCS(=O)(=O)NC(=O)c2nc(N3CCc4cccc(C(=O)Nc5nc6ccccc6s5)c4C3)ccc2-c2cnn(CC34CC5CC(CC(C5)C3)C4)c2C)C(C)(C)C)cc1,MTS,48 h,4
O=C(CSc1nc2ccccc2s1)N/N=C/c1ccc(OCC(=O)Nc2ccc(Br)cc2)cc1,MTS,72 h,> 100000
COc1ccc(Nc2ncnc3c2ncn3Cc2ccc(C(=O)NO)cc2)cc1,MTT,72 h,460
Cc1ncsc1-c1ccc([C@H](C)NC(=O)[C@@H]2C[C@@H](O)CN2C(=O)[C@@H](NC(=O)CCCCCCS(=O)(=O)NC(=O)c2nc(N3CCc4cccc(C(=O)Nc5nc6ccccc6s5)c4C3)ccc2-c2cnn(CC34CC5CC(CC(C5)C3)C4)c2C)C(C)(C)C)cc1,MTS,48 h,4.5
COc1cccc2c1C(=O)c1c(O)c3c(c(O)c1C2=O)C[C@@](O)(C(=O)CO)C[C@@H]3O[C@H]1C[C@H](N)[C@H](O)[C@H](C)O1,,96 h,2.61
Cc1c(-c2ccc(N3CCc4cccc(C(=O)Nc5nc6ccccc6s5)c4C3)nc2C(=O)O)cnn1CC12CC3CC(C1)CC(C(=O)NCCCCCCCCCCCCNc1cccc4c1C(=O)N(C1CCC(=O)NC1=O)C4=O)(C3)C2 (centres unmarked),MTS,48 h,49.4
O=C(NO)c1ccc(Cn2cnc3c(Nc4ccc(Cl)cc4)ncnc32)cc1,MTT,72 h,190
COc1cc([C@@H]2c3cc4c(cc3[C@@H](O[C@@H]3O[C@@H]5CO[C@@H](C)O[C@H]5[C@H](O)[C@H]3O)[C@H]3COC(=O)[C@H]23)OCO4)cc(OC)c1O,MTS,72 h,180
COc1ccc(Nc2ncnc3c2ncn3Cc2ccc(C(=O)Nc3ccccc3N)cc2)cc1,MTT,72 h,610
O=C(CSc1nc2ccccc2s1)N/N=C/c1ccc(OCC(=O)Nc2cccc(Br)c2)cc1,MTS,72 h,> 100000
CCS(=O)(=O)NC(=O)c1nc(N2CCc3cccc(C(=O)Nc4nc5ccccc5s4)c3C2)ccc1-c1cnn(CC23CC4CC(CC(C4)C2)C3)c1C,MTS,48 h,5.1
Cc1nc(Nc2ncc(C(=O)Nc3c(C)cccc3Cl)s2)cc(N2CC[C@H](O)C2)n1,ATP luminescence,72 h,> 10000
O=C(NO)c1ccc(Cn2cnc3c(Nc4ccc(F)c(Cl)c4)ncnc32)cc1,MTT,72 h,660
CN1CCC(NC2CCc3[nH]c4c(C(N)=O)ccc(-c5ccccc5Cl)c4c3C2)CC1 (centres unmarked),,96 h,18.7
